Measurements published in ChEMBL document CHEMBL4152350, “A new multifunctional hydroxytyrosol-clofibrate with hypolipidemic, antioxidant, and hepatoprotective effects” (Bioorg Med Chem Lett, 2018).
Calls of active or inactive are those of the source. No cut-off for these calls is given here.

Assays:
Mus musculus [1] = assay: Hypolipidemic activity in Triton WR 1339-induced acute hyperlipidemic ICR mouse model assessed as decrease in total cholesterol levels in plasma at 240 umol/kg, ig for one week followed by Triton WR 1339 challenge on day 6 measured after 24 hrs; format: functional; parameters: scale not given: the % may be the effect or the level left
Method in brief: (§1)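 Acute hyperlipidemia was induced with Triton WR 1339 in mice given 240 µmol/kg intragastrically for 7 days. Plasma TG and TC are expressed as percent reduction, and plasma MDA in nmol/mL. Data are mean ± SEM, n=8, compared against the blank and model groups.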

Mus musculus [2] = assay: Hypolipidemic activity in Triton WR 1339-induced acute hyperlipidemic ICR mouse model assessed as decrease in malonaldehyde levels in plasma at 240 umol/kg, ig for one week followed by Triton WR 1339 challenge on day 6 measured after 24 hrs; format: functional; parameters: scale not given: the % may be the effect or the level left; method in brief: as §1
Mus musculus [3] = assay: Hypolipidemic activity in Triton WR 1339-induced acute hyperlipidemic ICR mouse model assessed as decrease in plasma triglyceride levels at 240 umol/kg, ig for one week followed by Triton WR 1339 challenge on day 6 measured after 24 hrs; format: functional; parameters: scale not given: the % may be the effect or the level left; method in brief: as §1
Mus musculus [4] = assay: Antioxidant activity in ICR mouse assessed as hepatic GSSG levels at 240 umol/kg/day administered po for 2 months (reference value: 2.91 +/- 0.31 microM); format: functional
Method in brief: (§2)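 Male ICR mice (20.0 ± 2.0 g) received 240 µmol/kg/day; normal controls got an equal volume of vehicle. Commercial kits measured serum SOD, CAT and MDA and hepatic GSH and GSSG, with the GSH/GSSG ratio calculated. Groups were compared with normal and CF groups.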

Mus musculus [5] = assay: Toxicity in ICR mouse assessed as body weight at 240 umol/kg/day administered po for 2 months (reference value: 36.8 +/- 0.70 g); format: organism-based; conditions: in vivo
Mus musculus [6] = assay: Hepatoprotective activity in ICR mouse assessed as hypertrophy at 240 umol/kg/day administered po for 2 months by histopathological analysis; format: functional, organism-based
Method in brief: (§3)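 Liver slices from male ICR mice (20.0 ± 2.0 g) were examined histopathologically after 240 µmol/kg/day dosing; normal controls received the same volume of vehicle.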

Mus musculus [7] = assay: Hepatoprotective activity in ICR mouse assessed as centrilobular hypertrophy at 240 umol/kg/day administered po for 2 months by histopathological analysis; format: functional, organism-based; method in brief: as §3
Mus musculus [8] = assay: Hepatoprotective activity in ICR mouse assessed as liver weight at 240 umol/kg/day administered po for 2 months (reference value: 1.49 +/- 0.42 g); format: functional
[9] = Antioxidant activity assessed as DPPH radical scavenging activity after 30 mins; format: functional
Mus musculus [10] = assay: Antioxidant activity in ICR mouse assessed as hepatic GSH to GSSG ratio at 240 umol/kg/day administered po for 2 months (reference value: 16.4 +/- 2.34); format: functional; method in brief: as §2
Mus musculus [11] = assay: Antioxidant activity in ICR mouse assessed as serum MDA levels at 240 umol/kg/day administered po for 2 months (reference value: 6 +/- 0.20 microM); format: functional; method in brief: as §2
Mus musculus [12] = assay: Antioxidant activity in ICR mouse assessed as hepatic GSH levels at 240 umol/kg/day administered po for 2 months (reference value: 43.38 +/- 4.59 microM); format: functional; method in brief: as §2
Mus musculus [13] = assay: Hepatoprotective activity in ICR mouse assessed as hepatocyte hyperplasia at 240 umol/kg/day administered po for 2 months by histopathological analysis; format: functional, organism-based; method in brief: as §3
Mus musculus [14] = assay: Hepatoprotective activity in ICR mouse assessed as liver coefficient at 240 umol/kg/day administered po for 2 months (reference value: 40.50 +/- 0.71 mg/g); format: functional
Mus musculus [15] = assay: Antioxidant activity in ICR mouse assessed as serum SOD levels at 240 umol/kg/day administered po for 2 months (reference value: 337.64 +/- 4.82 U/ml); format: functional; method in brief: as §2
Mus musculus [16] = assay: Hepatoprotective activity in ICR mouse assessed as serum APK levels per 100 ml at 240 umol/kg/day administered po for 2 months (reference value: 20.02 +/- 0.61 U); format: functional
[17] = Antioxidant activity assessed as hydroxyl radical scavenging activity after 60 mins; format: functional
Mus musculus [18] = assay: Hepatoprotective activity in ICR mouse assessed as serum AST levels at 240 umol/kg/day administered po for 2 months (reference value: 107.25 +/- 2.77 U/L); format: functional
Mus musculus [19] = assay: Hepatoprotective activity in ICR mouse assessed as serum ALT levels at 240 umol/kg/day administered po for 2 months (reference value: 36.25 +/- 1.08 U/L); format: functional
Mus musculus [20] = assay: Hepatoprotective activity in ICR mouse assessed as serum TBIL levels at 240 umol/kg/day administered po for 2 months (reference value: 0.63 +/- 0.09 microM); format: functional
Mus musculus [21] = assay: Antioxidant activity in ICR mouse assessed as serum CAT levels at 240 umol/kg/day administered po for 2 months (reference value: 2.83 +/- 0.22 U/ml); format: functional; method in brief: as §2
Mus musculus [22] = assay: Hepatoprotective activity in ICR mouse assessed as midzonal mitosis at 240 umol/kg/day administered po for 2 months by histopathological analysis; format: functional, organism-based; method in brief: as §3

Compound | Activity (Mus musculus [1]) [%] | Activity (Mus musculus [2]) [%] | Activity (Mus musculus [3]) [%] | Activity (Mus musculus [4]) [µM] | Activity (Mus musculus [5]) [g] | Activity (Mus musculus [6]) | Activity (Mus musculus [7]) | Activity (Mus musculus [8]) [g] | Activity [9] | Ratio (Mus musculus [10]) | Activity (Mus musculus [11]) [µM] | Activity (Mus musculus [12]) [µM] | Activity (Mus musculus [13]) | Activity (Mus musculus [14]) [mg/g] | Activity (Mus musculus [15]) [U/ml] | Activity (Mus musculus [16]) [U] | Activity [17] | Activity (Mus musculus [18]) [U/L] | Activity (Mus musculus [19]) [U/L] | Activity (Mus musculus [20]) [µM] | further results
CC(C)(Oc1ccc(Cl)cc1)C(=O)OCCc1ccc(O)c(O)c1 | 33 | 29 | 30 | 4.85 | 33.4 | Active | Active | 1.48 | Active | 4.1 | 6.44 | 22.87 | Active | 44.17 | 275.2 | 17.57 | Active | 121.37 | 39.75 | 0.95 | Activity (Mus musculus [21]): 2.04 U/ml; Activity (Mus musculus [22]): Active
CCOC(=O)C(C)(C)Oc1ccc(Cl)cc1 [CLOFIBRATE] | 23 | 14 | 24 | 6.24 | 33.8 | inactive | inactive | 1.77 | inactive | 2.1 | 7.79 | 11.6 | inactive | 52.12 | 228.32 | 28.64 | inactive | 157.5 | 63.13 | 13.09 | Activity (Mus musculus [21]): 3.86 U/ml; Activity (Mus musculus [22]): inactive
